The values that follow come from ChEMBL document CHEMBL2086383, “Antitumor agents. 293. Nontoxic dimethyl-4,4'-dimethoxy-5,6,5',6'-dimethylenedioxybiphenyl-2,2'-dicarboxylate (DDB) analogues chemosensitize multidrug-resistant cancer cells to clinical anticancer drugs” (J Med Chem, 2012).

Type in all cases: cell-based
One series concerns A549. As to the kind of experiment: Antiproliferative activity against human A549 cells after 72 hrs by SRB assay. To be noted: Homo sapiens, A549, 72 h. The procedure, abridged:
(§1)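 SRB assay. Cells at 3–5 × 10^3/well were exposed to a range of sample concentrations for 72 h. They were fixed in 50% TCA for 30 min, stained with 0.04% SRB for 30 min, and the dye was dissolved in 10 mM Tris base. Absorbance read at 515 nm. Medium was RPMI 1640 with 10% FBS at 37 °C, 5% CO2. KBvin cells were kept in 100 nM vincristine.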
(The SRB assay estimates cell density from bound dye.)

The subject of the next series is DU-145. As to the kind of experiment: Antiproliferative activity against human DU145 cells after 72 hrs by SRB assay. To be noted: Homo sapiens, DU-145, 72 h. The procedure, abridged:
as §1

The subject of the next series is KB. As to the kind of experiment: Antiproliferative activity against human KB cells after 72 hrs by SRB assay. To be noted: Homo sapiens, KB. The procedure, abridged: as §1
Series [1] can be described thus: Antiproliferative activity against human multidrug-resistant KBVIN cells after 72 hrs by SRB assay. To be noted: Homo sapiens, KBVIN. The procedure, abridged:
as §1

Series [2] deals with NIH3T3. The series can be described thus: Inhibition of human P-gp-mediated multidrug-resistance in mouse NIH3T3 MDR cells assessed as potentiation of in paclitaxel-induced cytotoxic activity at 10 uM after 72 hrs by SRB assay. To be noted: human P-gp expressed in mouse cells.
Series [3] concerns KBVIN. As to the kind of experiment: Inhibition of P-gp-mediated multidrug-resistance in human KBVIN cells assessed as fold decrease in paclitaxel IC50 for cytotoxic activity at 10 uM after 72 hrs by SRB assay relative to control. The procedure, abridged: (§2)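 KBvin cells were exposed to graded concentrations of anticancer drug (doxorubicin, paclitaxel or vincristine), alone or with 10 μM test compound, for 72 h. Growth was read by SRB assay. IC50 was found by log-linear interpolation. Reversal fold = IC50 (drug alone) / IC50 (drug + compound). Verapamil was the positive control. Each experiment was run at least three times.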

Series [4] deals with NIH3T3. As to the kind of experiment: Inhibition of human P-gp-mediated multidrug-resistance in mouse NIH3T3 MDR cells assessed as potentiation of in vincristine-induced cytotoxic activity at 10 uM after 72 hrs by SRB assay. The settings on record: Mus musculus cells expressing human P-gp.
Series [5] relates to KBVIN. The series can be described thus: Inhibition of P-gp-mediated multidrug-resistance in human KBVIN cells assessed as fold decrease in vincristine IC50 for cytotoxic activity at 10 uM after 72 hrs by SRB assay relative to control. The procedure, abridged: as §2
For series [6], the system named is KBVIN. The series can be described thus: Inhibition of P-gp-mediated multidrug-resistance in human KBVIN cells assessed as fold decrease in doxorubicin IC50 for cytotoxic activity at 10 uM after 72 hrs by SRB assay relative to control. The procedure, abridged: as §2
The subject of series [7] is KBVIN. The series can be described thus: Inhibition of P-gp-mediated multidrug-resistance in human KBVIN cells assessed as paclitaxel-induced cytotoxicity at 10 uM after 72 hrs by SRB assay. The procedure, abridged:
as §2

For series [8], the system named is KBVIN. As to the kind of experiment: Inhibition of P-gp-mediated multidrug-resistance in human KBVIN cells assessed as vincristine-induced cytotoxicity at 10 uM after 72 hrs by SRB assay. The procedure, abridged:
as §2

Series [9] concerns KBVIN. The series can be described thus: Inhibition of P-gp-mediated multidrug-resistance in human KBVIN cells assessed as doxorubicin-induced cytotoxicity at 10 uM after 72 hrs by SRB assay. The procedure, abridged: as §2
Series [10] is described as follows: (§3) Inhibition of P-gp-mediated multidrug-resistance in human KBVIN cells assessed as paclitaxel-induced cytotoxicity after 72 hrs by SRB assay. The procedure, abridged:
(§4)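 KBvin cells were cultured with 100 nM paclitaxel plus a range of compound concentrations. Growth was read by SRB, and the EC50 of reversal was derived. Verapamil was the comparator.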

The test system of series [11] is KBVIN. The series is described as §3. The procedure, abridged:
as §4

Series [12] addresses T1, ATP-dependent translocase ABCB1 (Homo sapiens, UniProt P08183). The series can be described thus: Inhibition of P-gp over expressed in human multidrug-resistant KBVIN cells after 10 mins by calcein AM accumulation assay. The procedure, abridged:
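KBvin cells at 5 × 10^3/well were pretreated with samples for 1 h, then given calcein-AM (1 μM final) for 10 min. Cells were washed with ice-cold PBS and lysed in 1% SDS/PBS. Calcein fluorescence read at Ex 494/Em 517 nm. Verapamil or CsA served as positive control.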

In series [13] the target is T1, ATP-dependent translocase ABCB1. The series can be described thus: Inhibition of P-gp over expressed in human multidrug-resistant KBVIN cells assessed as intracellular accumulation of doxorubicin at 10uM after 3 hrs by fluorescence microplate reader analysis relative to control. The procedure, abridged: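 KBvin cells at 5 × 10^3/well were pretreated with compound for 1 h, then given doxorubicin (10 μM final) for 3 h. Cells were washed with ice-cold PBS and lysed in 1% SDS/PBS. Verapamil or CsA served as positive control.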

Structures are written as SMILES. Activity calls are given as the source filed them. No cut-off for these calls is given here.

T1 sequence (P08183 whole entry): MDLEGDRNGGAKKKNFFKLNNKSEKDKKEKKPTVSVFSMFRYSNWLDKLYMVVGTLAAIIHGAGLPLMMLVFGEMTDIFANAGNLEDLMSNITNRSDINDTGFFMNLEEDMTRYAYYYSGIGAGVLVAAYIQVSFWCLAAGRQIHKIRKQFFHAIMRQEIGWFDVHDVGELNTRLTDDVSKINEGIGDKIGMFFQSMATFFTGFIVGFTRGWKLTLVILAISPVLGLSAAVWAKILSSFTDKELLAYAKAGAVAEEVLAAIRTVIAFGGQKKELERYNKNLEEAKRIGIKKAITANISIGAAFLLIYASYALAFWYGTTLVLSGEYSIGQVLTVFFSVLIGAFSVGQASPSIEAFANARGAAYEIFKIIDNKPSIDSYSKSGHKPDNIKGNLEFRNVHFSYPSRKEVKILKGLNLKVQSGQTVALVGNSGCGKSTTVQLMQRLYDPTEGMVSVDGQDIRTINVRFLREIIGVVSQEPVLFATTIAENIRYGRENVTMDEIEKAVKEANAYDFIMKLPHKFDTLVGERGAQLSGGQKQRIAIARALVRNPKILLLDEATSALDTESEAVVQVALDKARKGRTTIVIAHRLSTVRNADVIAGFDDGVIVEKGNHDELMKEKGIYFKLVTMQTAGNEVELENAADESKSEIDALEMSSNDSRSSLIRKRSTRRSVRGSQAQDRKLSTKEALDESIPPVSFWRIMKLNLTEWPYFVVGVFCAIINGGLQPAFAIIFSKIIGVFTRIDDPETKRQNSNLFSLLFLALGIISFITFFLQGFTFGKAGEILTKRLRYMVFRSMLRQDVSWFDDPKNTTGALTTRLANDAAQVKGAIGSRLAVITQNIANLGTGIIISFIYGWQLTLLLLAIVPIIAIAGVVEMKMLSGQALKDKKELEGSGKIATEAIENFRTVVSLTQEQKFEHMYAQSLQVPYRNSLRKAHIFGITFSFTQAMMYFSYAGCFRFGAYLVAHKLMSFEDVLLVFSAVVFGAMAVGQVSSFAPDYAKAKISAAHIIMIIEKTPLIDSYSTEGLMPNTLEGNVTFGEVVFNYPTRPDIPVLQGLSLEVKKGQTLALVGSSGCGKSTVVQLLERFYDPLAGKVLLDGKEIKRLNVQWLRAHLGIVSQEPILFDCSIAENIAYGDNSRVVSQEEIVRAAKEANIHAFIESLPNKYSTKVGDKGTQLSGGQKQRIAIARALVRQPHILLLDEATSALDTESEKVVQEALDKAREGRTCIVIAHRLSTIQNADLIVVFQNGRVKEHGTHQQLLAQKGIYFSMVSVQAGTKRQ

In the case of `COc1cc(COC(=O)C(C)(C)C)c(-c2c(COC(=O)C(C)(C)C)cc(OC)c3c2OCO3)c2c1OCO2`, the IC50 (in the series on A549; in the series with DU-145; with KB; in series [1]) was over 100 µM each time. The inhibition result in the series with NIH3T3 [2] and with NIH3T3 [4] was “Active” each time. Moreover, the fold change (FC) amounted to 37 with KBVIN [3], 349 with KBVIN [5], 46 in the series on KBVIN [6] and 1.2 in series [13]. The result in the series with KBVIN [7], in the series on KBVIN [8] and in the series with KBVIN [9] was Active. The EC50 (usually the concentration at which the effect is half-maximal) in [10] worked out at 2.81 µM. In addition, the inhibition result with KBVIN [11] is “Dose-dependent effect”. In addition, the “inhibition (INH)” value in series [12] is given as “Dose-dependent effect”.
